Results gathered from unrelated publications.
Protocols differ between the studies behind these lines.
Target: MAP kinase-activated protein kinase 2 (MAPKAPK2, Homo sapiens, UniProt P49137)

`Cn1cc(-c2cccc(N3CCc4c(sc5c4CC(C)(C)C5)C3=O)c2CO)cc(Nc2ccncn2)c1=O` gave an inhibition of -5% (enzyme activity; inhibitor; 1 µM).
`Cn1cncc1[C@@](O)(COc1ccc(C#N)cc1-c1ccc(OC(F)(F)F)cc1)c1ccc(C#N)cc1` has a remaining binding of 61% (cell-free assay; competition with immobilised ligand; 1 µM).
`CC(C)(C)c1cc(C=C(C#N)C#N)cc(Br)c1O` gave a remaining activity of 92.3% (enzyme activity; inhibitor; 0.5 µM).
For `COc1cc(Cl)c(C(=O)N[C@@H](CN[C@H]2CC[C@@H](N)CC2)Cc2ccc(C#N)cc2)cc1-c1ccc(CN[C@H](C)c2ccc(C)cc2)o1`, the remaining activity was 107% (enzyme activity; inhibitor; 1 µM).
The inhibition of `Cn1cc(-c2cc(F)cc(N3CCn4c(cc5c4CCCC5)C3=O)c2CO)cc(Nc2ccc(N3CCN(C4COC4)CC3)cn2)c1=O` is reported as 5% (enzyme activity; inhibitor; 0.1 µM).
The inhibition of `C#Cc1n[nH]c2c(-c3cn(C(C)c4ccccn4)c(=O)[nH]c3=O)cc(F)cc12` (centres unmarked) is reported as 13.1% (enzyme activity; inhibitor; 1 µM).
`COc1cc(Nc2ncc(F)c(Nc3ccc4c(n3)NC(=O)C(C)(C)O4)n2)cc(OC)c1OC` gave an inhibition of 0% (binding; 10 µM).
`Cc1nn(C)cc1-c1nc2c(N3CCN(Cc4ccc(Cl)cc4)CC3)c(Cl)cnc2[nH]1` has a remaining binding of 100% (binding; competition with immobilised ligand; 1 µM).
With `O=c1[nH]c2ccccc2n1C1CCN(Cc2ccc(-c3[nH]c4cc5ncnc5cc4nc3-c3ccccc3)cc2)CC1` the remaining signal was 98.7% (cell-free assay; 0.5 µM).
With `COc1ncccc1-c1cnn2ccc(N3CCN(C(=O)OC(C)C)CC3)nc12` the remaining binding was 100% (binding; competition with immobilised ligand; 1 µM).
`Nc1ncc(-c2nc(N3CCOCC3)nc(N3CCOCC3)n2)c(C(F)F)n1` has a remaining binding of 85% (binding; competition with immobilised ligand; 10 µM).
